Screens from PubChem.
Compounds with a hit are over-represented: about 4.7% of the library has one in this group of screens.
MPTP inh = inhibitors of mitochondrial permeability transition pore. isolated mouse mitochondria, Ca2+ swelling absorbance, 30 min. inhibition, % at 10 µM. 360,000 compounds, 1.4% hits. AID 602449;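 active = inhibition of 50% or more, scaled per plate between neutral and stimulator controls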;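 note: 0% = DMSO wells given calcium and 100% = 1 mM EGTA wells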
MT1-MMP act inh = blocks activation of human MT1-MMP | HT1080 RFP-PRO-GFP cells, GFP/RFP ratio fluorescence, overnight; percent of plate control window, DMSO zero | 360,000 compounds, 0.061% hits | GFP/RFP ratio change, % at 20 µM;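 active = GFP/RFP ratio change of at least 30% with cell ATP level not reduced by more than half and red fluorescence within 50% of control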
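Material – HT1080 RFP-PRO-GFP cells · Control set – DMSO wells and RFP-L50D-GFP cells · Incubation – overnight cell settling, then overnight compound exposure, 37 °C, 5% CO2 · Compound dosing – single-point 20 µM compound, 1% DMSO · Read-out – GFP/RFP fluorescence ratio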
SKN-1 block = blocks SKN-1 activity in C. elegans; C. elegans VP596 Pgst-4::GFP/RFP ratio, acrylamide-induced, 24 h; inhibition, % at 21.8 µM; 360,000 compounds, 0.49% hits; AID 624304;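 active = interference check ratio from 0.5 to 1.5 plus GFP to RFP signal ratio inhibition reaching or exceeding a fixed threshold, cut at about 30% in these data, passing the limit was not always enough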
NR3A LBD binder = modulates the human NR3A ligand-binding domain; NR3A LBD differential scanning fluorimetry, Tm shift; 0% = protein alone, 100% = glycine-bound protein; Tm shift relative to glycine control, % at 25 µM; AID 1259313; 340,000 compounds, 2.5% hits;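 active = melting temperature shift of at least 10% of the positive control shift, at one fixed dose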
ADAM17 inh = inhibits human ADAM17; AID 720648; inhibition, % at 6.95 µM; 370,000 compounds, 0.83% hits; recombinant ADAM17, EDANS/DABCYL FRET peptide cleavage;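 active = inhibition above the mean of compounds lying between control limits plus 3 SD, set per campaign, cut at about 8.5% in these data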;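 note: 0% = DMSO-only wells as the low control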
Target sequence (P78536 215-824 limits assumed): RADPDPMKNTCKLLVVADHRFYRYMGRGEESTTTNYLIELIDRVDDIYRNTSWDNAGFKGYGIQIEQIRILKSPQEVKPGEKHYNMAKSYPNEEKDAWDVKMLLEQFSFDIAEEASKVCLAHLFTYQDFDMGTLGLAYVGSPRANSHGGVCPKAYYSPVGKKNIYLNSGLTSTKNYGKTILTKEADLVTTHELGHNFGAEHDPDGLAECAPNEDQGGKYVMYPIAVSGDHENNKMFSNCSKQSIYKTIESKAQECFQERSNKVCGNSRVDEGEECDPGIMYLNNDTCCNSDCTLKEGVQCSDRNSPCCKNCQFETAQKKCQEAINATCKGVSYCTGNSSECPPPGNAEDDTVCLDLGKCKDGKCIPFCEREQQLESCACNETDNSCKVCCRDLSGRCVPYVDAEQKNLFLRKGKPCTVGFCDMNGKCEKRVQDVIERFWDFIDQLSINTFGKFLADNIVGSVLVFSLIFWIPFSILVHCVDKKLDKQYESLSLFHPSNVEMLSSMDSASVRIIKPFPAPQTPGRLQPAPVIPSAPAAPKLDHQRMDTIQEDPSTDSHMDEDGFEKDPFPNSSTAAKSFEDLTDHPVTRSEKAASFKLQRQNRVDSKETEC
ADAM10 inh = inhibits human ADAM10; O14672; recombinant ADAM10, EDANS/DABCYL FRET peptide cleavage, 3 h; inhibition, % at 7 µM; 370,000 compounds, 0.62% hits;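 active = inhibition above a per-campaign cutoff equal to the mean of compounds falling between control-based bounds plus 3 SD, cut at about 20% in these data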;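 note: 0% = DMSO wells while the 100% control is not disclosed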
MPTP counter = membrane potential counter-screen of mitochondrial pore inhibitors | isolated mitochondria, Rhodamine 123 fluorescence | 5,000 compounds, 78% hits | inhibition, % at 10 µM | shares compounds with MPTP inh; in the data active = inhibition above about 22%;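 note: 0% = DMSO vehicle and 100% = positive control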
MPTP abs DR = MPTP inhibition, dose response swelling confirmation; shares compounds with MPTP inh; isolated mitochondria swelling, absorbance; IC50, µM; 780 compounds, 58% hits; in the data active = IC50 below about 20 µM
MPTP counter DR = MPTP inhibitor counter-screen activity, dose response; shares compounds with MPTP inh; isolated mitochondria counterscreen, fluorescence read-out; IC50, µM; 780 compounds, 49% hits; in the data active = IC50 below about 80 µM
* = called active by the depositor; i = inactive; · = not tested or not shown; + = active, no number.

SMILES	MPTP inh	MT1-MMP act inh	SKN-1 block	NR3A LBD binder	ADAM17 inh	ADAM10 inh	MPTP counter	others
Cc1ccc(-c2csc3nc(-c4ccncc4)[nH]c(=O)c23)cc1	98*	-20	-4	1	-7	-20	19	MPTP abs DR=3*;MPTP counter DR=<2.5*
COCCn1c(SCc2csc(-c3ccccc3)n2)nc2ccccc21	70*	-2	12	-2	5	8	41*
Cc1ccc(CN2CCN(c3ncccn3)CC2)o1	0	4	-3	-1	-3	-7	·
Cc1ccccc1NC(=O)N(C(C)C)C(C)C	0	13	3	0	3	9	·
O=[N+]([O-])c1ccc(Oc2ccc(S(=O)(=O)Nc3ccccc3)cc2)cc1	69*	-5	12	8	·	·	85*
COc1cc(/C=N/Nc2ccc([N+](=O)[O-])cc2S(=O)(=O)N2CCOCC2)cc(OC)c1OC	0	-7	9	0	2	-2	·
COc1ccc(Cl)cc1NC(=S)NCCSc1ccc(C)cc1	82*	3	6	25*	7	10	81*
CCOC(=O)c1[nH]c(C)c(/C(O)=C2\C(=O)C(=O)N(CCN3CCOCC3)C2c2cccs2)c1C (configuration not stated)	+	-6	14	-1	3	2	1
CCCCCCC(C)NC(=S)Nc1cc(S(=O)(=O)N(C)C)ccc1C (configuration not stated)	64*	-5	8	1	4	5	79*
Cc1ccccc1N1CC(C(=O)Nc2nnc(SCc3cccnc3)s2)CC1=O (configuration not stated)	-1	-1	-7	-2	-2	-11	·
O=C1c2cccc3cccc(c23)C(=O)N1CC1CCN(CC(O)COCc2ccc3c(c2)OCO3)CC1 (configuration not stated)	56*	0	5	1	-52	-216	5	MPTP abs DR=9.6*;MPTP counter DR=26*
CSc1ccccc1OCc1cc(C(=O)N2CCC(c3ccncc3)CC2)no1	60*	10	2	·	0	6	91*
Cc1ccc(C)c(NC(=O)c2cc3ccccn3n2)c1	53*	4	2	0	3	9	5	MPTP abs DR=i;MPTP counter DR=>80
COc1cccc(C(C)NC(=O)Nc2cccc(C(F)(F)F)c2)c1 (configuration not stated)	96*	-7	-27	0	8	11	102*
Cc1ccc(S(=O)(=O)N(CC(=O)Nc2ccccc2-c2ccccc2)c2ccc(C)cc2C)cc1	2	-11	-2	-2	5	10	·
c1ccc(OC2CCN(c3ncnc4sccc34)CC2)cc1	·	·	·	·	-1	2	·
Cc1cc(-n2c(C)cc(C(=O)CSc3[nH]c(=O)cc(C(F)(F)F)c3C#N)c2C)no1	57*	3	-4	4	1	-16	72*
Cc1[nH]n(-c2ccccc2)c(=O)c1C(C[N+](=O)[O-])c1ccc(Br)cc1 (configuration not stated)	73*	2	9	-10	1	13	37*
Cc1ccc(NC(=O)c2ccccc2NS(=O)(=O)c2ccc(F)cc2)cc1S(=O)(=O)N1CCCCC1	95*	-42	-3	28*	-15	-31	84*
CN(c1cccc(NC(=O)CN(c2cccc(Cl)c2)S(=O)(=O)c2ccccc2)c1)S(C)(=O)=O	6	0	5	8	4	10	·
Cc1ccc(-c2nc(CS(=O)(=O)CC(=O)NC3CCCCC3C)c(C)o2)cc1 (configuration not stated)	-2	4	-3	-2	3	11	·
Cc1ccc(CN(Cc2cc3cccc(C)c3[nH]c2=O)C(=S)NCCCN(C)C)cc1	65*	-7	-10	-1	-4	-1	-13	MPTP abs DR=12*;MPTP counter DR=>80
O=C(NN=Cc1c(O)ccc2ccccc12)c1ccncc1	1	-78	7	-6	1	-4	·
O=C(CNC(=S)N(Cc1ccccc1F)C1CCCCC1)NCCCN1CCOCC1	1	-1	2	2	-6	-2	·
Cc1ccc2[nH]c(O)c(N=Nc3ccccc3C)c2c1	66*	-9	-4	0	-3	-1	-3	MPTP abs DR=i;MPTP counter DR=>80
SMILES	MPTP inh	MT1-MMP act inh	SKN-1 block	NR3A LBD binder	ADAM17 inh	ADAM10 inh	MPTP counter	others
CCSC1=N/C(=C\c2ccc3c(c2)OCO3)C(=O)S1	1	-20	-30	3	-5	3	·
CCOC(=O)C1(CCOC)CCN(C/C=C/c2ccccc2OC)CC1	90*	2	2	4	-1	19	49*
Cn1c(SCc2cccc([N+](=O)[O-])c2)nc2c(c1=O)SCC2	58*	-10	-1	1	-5	-1	49*
C/C(=N\OCc1nc2ccccc2c(=O)n1/N=C/c1cc([N+](=O)[O-])ccc1O)c1ccccc1	74*	0	-8	5	-2	-3	51*
COc1ccc(CCN(C)C(=O)Cc2ccc(-c3ccccc3)cc2)cc1OC	64*	-2	-20	-3	1	1	72*
O=C(Nc1cccc(Cl)c1)Nc1nnc(CSCCOc2ccc(Cl)cc2)s1	92*	-29	-2	7	-1	-7	92*
O=C(Cn1cnc2c(NCc3ccccc3)ncnc21)N1CCN(c2ccccn2)CC1	-1	5	-8	0	-8	-23	·
O=C(NNc1ccccc1[N+](=O)[O-])Nc1ccc(F)cc1F	-1	-1	22	-1	-4	-6	·
Oc1ccc(C2=NNC(=NCc3ccc4c(c3)OCO4)SC2)c(O)c1	1	-3	3	-11	-11	-52	·
COc1ccccc1CCNC(=O)c1cccc(NC(=O)CC2SC(N3CCCCC3)=NC2=O)c1 (configuration not stated)	-2	0	24	2	-5	-4	·
CC(Sc1nc2ccccc2o1)C(=O)O (configuration not stated)	-1	0	-11	-3	-2	-2	·
O=C(NCc1ccccc1)c1sc(=S)n2c1[nH]c(=O)c1ccccc12	86*	12	13	12*	0	8	89*
Cc1nc2cc(NC(=O)Nc3ccc(Br)cc3)ccc2o1	82*	8	8	34*	-6	-22	83*
Cc1snc(S(=O)(=O)/C(C#N)=N/Nc2ccc(C(F)(F)F)cc2)c1C#N	90*	-3	11	24*	0	11	103*
Cc1cccc(NC(=S)/N=C(\N)Nc2nc(C)c3ccccc3n2)c1	33	-2	1	1	-4	-9	·
